pIC50: −log10 of the molar value. Active and inactive are the calls of the source. The rule behind the calls is not given here.
What was measured:
[1] = Cmax in Sprague-Dawley rat at 20 mg/kg, po administered as single dose by HPLC analysis; format: ADME, organism-based; parameters: dose 20 mg/kg, route oral; settings: in vivo
How it was run: (§1)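 Rats fasted overnight, then given one 20 mg/kg dose either iv or po. Blood was collected and centrifuged at once to obtain plasma. Plasma drug levels were measured by HPLC, and PK parameters were derived from the concentration-time data.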

[2] = test system: SiHa; assay: Cell cycle arrest in human SiHa cells assessed as decrease in S-phase at 0.25 to 0.5 uM after 24 hrs by propidium iodide-staining based flow cytometric analysis; format: functional
How it was run: (§2)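 Cells were seeded at 5 × 10^5 cells/mL. At 24 h after plating they were treated with increasing concentrations for 24 h, washed in PBS, and fixed in ice-cold 70% ethanol for at least 24 h. They were stained with propidium iodide plus RNase A for 30 min at 37 °C and analysed by flow cytometry for phase distribution.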

[3] = organism: Homo sapiens; assay: Inhibition of mTORC2 in human MDA-MB-231 cells assessed as reduction in AKT phosphorylation at Ser473 residues at 0.25 to 0.5 uM by Western blot analysis; format: cell-based
How it was run: (§3)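 Cells exposed to a range of compound concentrations; whole-cell lysates immunoblotted for phospho-AKT (Ser473) as the mTORC2 readout, alongside S6 and 4E-BP1 phosphorylation for mTORC1. Membranes blocked in 5% skim milk, primary antibodies overnight at 4 °C, peroxidase-conjugated anti-mouse or anti-rabbit IgG secondary, ECL detection. Rapamycin as comparator.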

[4] = test system: HeLa; assay: Cell cycle arrest in human HeLa cells assessed as accumulation at G0/G1 phase at 0.5 to 1 uM after 24 hrs by propidium iodide-staining based flow cytometric analysis; format: functional; how it was run: as §2
[5] = test system: T47D; assay: Antitumor activity against human T47D cells xenografted in BALB/c nude mouse assessed as decrease in tumor growth at 15 mg/kg, po administered via gavage after 3 weeks relative to control; format: functional; settings: 504 h, read-out: TGI
[6] = organism: Homo sapiens; assay: Inhibition of mTORC1 in human MCF7 cells assessed as reduction in 4E-BP1 phosphorylation at Ser65 residues at 0.25 to 0.5 uM by Western blot analysis; format: cell-based
How it was run: (§4)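 Cells treated with the indicated concentrations, then whole-cell lysates immunoblotted. mTORC1 activity read as S6 and 4E-BP1 phosphorylation; mTORC2 activity read as AKT Ser473 phosphorylation. Blocking in 5% skim milk, primary antibodies at 4 °C overnight, peroxidase-conjugated secondary, ECL detection.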

[7] = test system: T47D; assay: Cell cycle arrest in human T47D cells assessed as accumulation at G0/G1 phase at 0.25 to 0.5 uM after 24 hrs by propidium iodide-staining based flow cytometric analysis; format: functional; how it was run: as §2
[8] = test system: SiHa; assay: Growth inhibition of human SiHa cells after 72 hrs by CCK8 assay; format: functional, cell-based
How it was run: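 Cells were seeded at 2000–3000 per well and grown 24 h in serum-containing medium. They were then exposed to serially diluted compound for 72 h at 37 °C, 5% CO2. CCK8 reagent was added for 1–4 h and absorbance read at 450 nm. Inhibition = (AC − AS)/(AC − Ab) × 100%. IC50 is the average of at least three independent determinations.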

[9] = test system: MDA-MB-231; assay: Cell cycle arrest in human MDA-MB-231 cells assessed as decrease in S-phase at 0.25 to 0.5 uM after 24 hrs by propidium iodide-staining based flow cytometric analysis; format: functional; how it was run: as §2
[10] = test system: Mus musculus; assay: Down regulation of 4E-BP1 phosphorylation at Thr37/46 residues in human T47D cells xenografted in BALB/c nude mouse administered via oral gavage after 3 weeks by hematoxylin and eosine staining based light microscopic assay; format: functional, cell-based
How it was run: (§5)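 Tumours from the oral 3-week T-47D xenograft study were formalin-fixed, paraffin-embedded and cut into 5 μm sections. Sections were deparaffinized, rehydrated and incubated overnight at 4 °C with phospho-specific primary antibody at 1:100. Biotin secondary was applied for 1 h at room temperature, then ABC-peroxidase/DAB with hematoxylin counterstain. Sections were viewed by light microscopy.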

[11] = test system: Rattus norvegicus; assay: Apparent volume of distribution at steady state in Sprague-Dawley rat at 20 mg/kg, po administered as single dose by HPLC analysis; format: ADME, organism-based; settings: in vivo; how it was run: as §1
[12] = test system: HeLa; assay: Inhibition of mTORC1 in human HeLa cells assessed as reduction in S6 phosphorylation at Ser 240/244 residues at 0.5 to 1 uM by Western blot analysis; format: cell-based; how it was run: as §4
[13] = test system: PI3-kinase p110-alpha/p85-alpha (Homo sapiens), P27986+P42336 [E545K]; assay: Inhibition of full length recombinant human p85alpha/PI3K p110alpha E545K mutant at 1 uM relative to control
How it was run: (§6)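 Eurofins KinaseProfiler panel with compound at a single 1 μM concentration. ATP at the Km of each kinase. Result is % inhibition, mean of two independent experiments.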

[14] = AUC (0 to infinity) in Sprague-Dawley rat at 20 mg/kg, iv administered as single dose by HPLC analysis; format: ADME, organism-based; parameters: dose 20 mg/kg, time infinity, route intravenous; settings: in vivo; how it was run: as §1
[15] = target: PI3-kinase p110-alpha/p85-alpha (Homo sapiens) (UniProt P27986+P42336); assay: Inhibition of full length recombinant human PI3K p110alpha/p85alpha at 1 uM relative to control; format: protein-complex assay; how it was run: as §6
[16] = organism: Homo sapiens; assay: Inhibition of mTORC2 in human SiHa cells assessed as reduction in AKT phosphorylation at Ser473 residues at 0.25 to 0.5 uM by Western blot analysis; format: cell-based; how it was run: as §3
[17] = organism: Homo sapiens; assay: Inhibition of mTORC1 in human SiHa cells assessed as reduction in S6 phosphorylation at Ser 240/244 residues at 0.25 to 0.5 uM by Western blot analysis; format: cell-based; how it was run: as §4
[18] = organism: Mus musculus; assay: Inhibition of full length recombinant mouse p85alpha/PI3K p110alpha H1047R mutant at 1 uM relative to control; how it was run: as §6
[19] = test system: HeLa; assay: Induction of autophagy in human HeLa cells assessed as increase in LC3-2 puncta level after 48 hrs by immunofluorescence staining based microscopic analysis; format: functional, cell-based
How it was run: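 Cells were grown on glass coverslips and exposed to inhibitor for 48 h. They were fixed in 4% paraformaldehyde, permeabilized with 0.15% Triton X-100 and blocked in 4% BSA/PBS for 1 h. Anti-LC3B was applied overnight at 1:200, followed by FITC secondary and DAPI nuclear stain. LC3B-II puncta were counted by fluorescence microscopy.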

[20] = test system: HeLa; assay: Cell cycle arrest in human HeLa cells assessed as decrease in S-phase at 0.5 to 1 uM after 24 hrs by propidium iodide-staining based flow cytometric analysis; format: functional; how it was run: as §2
[21] = test system: Mus musculus; assay: Toxicity in BALB/c nude mouse xenografted with human T47D cells assessed as decrease in body weight at 15 to 60 mg/kg, po administered via gavage for 3 weeks measured during compound dosing; format: organism-based; settings: in vivo, 504 h
How it was run: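 BALB/c nude mice, 6−8 weeks old, injected subcutaneously with 100 μL T-47D cells at 2 × 10^7 per mL in serum-free medium. At 100−120 mm3, randomized to 5 groups of 5: 15, 30 or 60 mg/kg/d, rapamycin 60 mg/kg/d, or vehicle. Dosed daily by intragastric route in DMSO for 3 weeks. Side effects checked daily; body weight every other day.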

[22] = test system: Mus musculus; assay: Down regulation of S6 phosphorylation at Ser240/244 residues in human T47D cells xenografted in BALB/c nude mouse administered via oral gavage after 3 weeks by hematoxylin and eosine staining based light microscopic assay; format: functional, cell-based; how it was run: as §5

For `N#CCN1CCC(n2c(=O)cnc3cnc4ccc(-c5ccc(N)nc5)cc4c32)CC1`, the Cmax [1] was 807 ng/mL, the Activity [2] was “Active” and the inhibition [3] was “Active”. For the same compound, the Activity [4] was “Active”, the inhibition in vivo at 15 mg/kg [5] was 63.2% and the inhibition [6] was “Active”. For the same compound, the Activity [7] was “Active”, the pIC50 [8] was 6.96 and the Activity [9] was “Active”. For the same compound, the Activity [10] was “Dose-dependent effect”, the “Vdss(app)” value [11] was 21.79 L/kg and the inhibition [12] was “Active”. The inhibition [13] was 13%, the AUC(0-inf) [14] was 6560 ng·h/mL and the inhibition [15] was 10%. The inhibition [16] was “Active”, the inhibition [17] was “Active” and the inhibition [18] was 7%. The Activity [19] was “Dose-dependent effect”, the Activity [20] was “Active” and the Activity [21] was “Non-Toxic”. For the same compound, the Activity [22] was “Dose-dependent effect”.

— ChEMBL document CHEMBL4020823, “Highly Selective, Potent, and Oral mTOR Inhibitor for Treatment of Cancer as Autophagy Inducer” (J Med Chem, 2018)
